Source: PMC11299136 (ACS Applied Materials & Interfaces, 2024)

Key:
[1] = Temperature-dependent circular dichroism; format: physicochemical
Method in brief: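 Proteins were either diluted in PBS or dispersed in PFOc with 1 mM dispersant. The aqueous samples were heated between 40 and 90 °C, with a CD spectrum taken at each temperature. The PFOc dispersions were heat-treated at 40, 55, 70 and 85 °C for 15 min each, then mixed with PBS to elute the protein before CD. Each condition was run in triplicate, and representative spectra were reported.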

bacteria = assay: Control bacterial viability; format: cell-based; settings: component alone: PFOc mixed with bacterial media, or PD-7 added to PBS
HepG2 cells = assay: Cellular toxicity, MTT assay; format: cell-based, human; settings: 2–128 μL fluorous solvent added to culture medium, 48 h
Method in brief: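 HepG2 cells seeded at 2000 cells/well and allowed to adhere overnight. Dispersant at 10 nM–1 mM in culture medium, or 2–128 μL fluorous solvent added to the medium, for 48 h. Serum-free medium served as the negative control and 20% DMSO in serum-free medium as the positive control. Then 0.5 mg/mL MTT in serum-free medium for 2 h, formazan dissolved in DMSO, A540 read. Viability was normalized between the two controls.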

[2] = dispersed in PFOc using PD-7, heated up to 85 °C

| Molecule | change in secondary structure on heating (CD) [1, 2] | MIC / bacterial viability (bacteria) | toxicity toward human liver cells (HepG2 cells) | change in secondary structure on heating (CD) ([1]; saline (PBS) control formulation, 40–85 °C) |
| --- | --- | --- | --- | --- |
| bovine serum albumin [BSA] | minimal changes in secondary structure |  |  |  |
| rabbit serum immunoglobulin [IgG] | minimal changes in secondary structure |  |  |  |
| FC(F)(F)C(F)(F)C(F)(F)C(F)(F)C(F)(F)C(F)(F)C(F)(F)C(F)(F)F [PFOc, perfluorooctane] |  | no MIC could be calculated | biocompatible |  |
| β-galactosidase | minimal changes in secondary structure |  |  |  |
| bovine trypsin (protein, UniProt P00760 24-246, looked up) Serine protease 1: IVGGYTCGANTVPYQVSLNSGYHFCGGSLINSQWVVSAAHCYKSGIQVRLGEDNINVVEGNEQFISASKSIVHPSYNSNTLNNDIMLIKLKSAASLNSRVASISLPTSCASAGTQCLISGWGNTKSSGTSYPDVLKCLKAPILSDSSCKSAYPGQITSNMFCAGYLEGGKDSCQGDSGGPVVCSGKLQGIVSWGSGCAQKNKPGVYTKVCNYVSWIKQTIASN | minimal changes in secondary structure |  |  | minimal change in structure |
